# Assays:
# Rattus norvegicus [1] = experiment: Distribution of the radio labelled compound in hippocampus of rat brain after intravenous administration in presence of RTI-113 after 60 min; assay type: ADME, organism-based; settings: in vivo, 1 h
# Summary of the method: (§1)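 Male Sprague–Dawley rats (200–250 g) under ketamine/xylazine anaesthesia with tail-vein cannulas. Blocker or none given 15 min before ~20 μCi [123I] tracer iv in 0.2 mL 10% ethanol/saline; blocker dose 4 mg/kg.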
# Rattus norvegicus [2] = experiment: Distribution in blood […] after intravenous administration by using [123I]-ZIET after 30 min; assay type: ADME, organism-based; settings: in vivo, 0.5 h
# Summary of the method: (§2)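 Male Sprague–Dawley rats (200–250 g), fed ad libitum, given ~20 μCi radiotracer iv via tail-vein cannula in 0.2 mL 10% ethanol/saline under ketamine/xylazine im anesthesia. Killed at 5, 30, 60 or 120 min (n = 5; n = 4 at 120 min). Brain regions dissected, weighed, gamma-counted with dose standards, decay-corrected; mean %ID/g ± SE.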
# Rattus norvegicus [3] = experiment: Distribution in thyroid of rat brain after intravenous administration by using [123I]ZIET after 120 min; assay type: ADME, organism-based, Thyroid gland; settings: in vivo, 2 h; summary of the method: as §2
# Rattus norvegicus [4] = experiment: Distribution in hypothalamus of rat brain after intravenous administration by using [123I]ZIET after 60 min; assay type: ADME, organism-based; settings: in vivo, 1 h; summary of the method: as §2
# Rattus norvegicus [5] = experiment: Distribution in frontal cortex of rat brain after intravenous administration by using [123I]ZIET after 120 min; assay type: ADME, organism-based; settings: in vivo, 2 h; summary of the method: as §2
# [6] = Ratio of radioactivity in occipital cortex of rat brain to that of rat cerebellum after intravenous administration after 30 min; assay type: functional
# Summary of the method: (§3)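 Male Sprague–Dawley rats (200–250 g) given ~20 μCi [123I] tracer iv in 0.2 mL 10% ethanol/saline under ketamine/xylazine; killed at 5, 30, 60, 120 min (n = 5; n = 4 at 120 min). Brain regions dissected, gamma counted, decay-corrected to %ID/g; regional uptake divided by cerebellum.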
# Rattus norvegicus [7] = experiment: Distribution in thyroid of rat brain after intravenous administration by using [123I]ZIET after 5 min; assay type: ADME, organism-based, Thyroid gland; settings: in vivo; summary of the method: as §2
# Rattus norvegicus [8] = experiment: Distribution in frontal cortex of rat brain after intravenous administration by using [123I]-ZIET after 30 min; assay type: ADME, organism-based; settings: in vivo, 0.5 h; summary of the method: as §2
# Rattus norvegicus [9] = experiment: Distribution of the radio labelled compound in frontal cortex of rat brain after intravenous administration in absence of blocker after 60 min; assay type: ADME, organism-based; settings: in vivo, 1 h; summary of the method: as §1
# Rattus norvegicus [10] = experiment: Distribution of the radio labelled compound in rest of rat brain after intravenous administration in presence of RTI-113 after 60 min; assay type: ADME, organism-based; settings: in vivo, 1 h; summary of the method: as §1
# Rattus norvegicus [11] = experiment: Distribution of the radio labelled compound in hippocampus of rat brain after intravenous administration in absence of blocker after 60 min; assay type: ADME, organism-based; settings: in vivo, 1 h; summary of the method: as §1
# Rattus norvegicus [12] = experiment: Distribution of the radio labelled compound in frontal cortex of rat brain after intravenous administration in presence of reboxetine after 60 min; assay type: ADME, organism-based; settings: in vivo, 1 h; summary of the method: as §1
# [13] = Ratio of radioactivity in hypothalamus of rat brain to that of rat cerebellum after intravenous administration after 5 min; assay type: functional; summary of the method: as §3
# Rattus norvegicus [14] = experiment: Distribution of the radio labelled compound in rest of rat brain after intravenous administration in absence of blocker after 60 min; assay type: ADME, organism-based; settings: in vivo, 1 h; summary of the method: as §1
# Rattus norvegicus [15] = experiment: Distribution in brainstem of rat brain after intravenous administration by using [123I]ZIET after 120 min; assay type: ADME, organism-based; settings: in vivo, 2 h; summary of the method: as §2
# Rattus norvegicus [16] = experiment: Distribution of the radio labelled compound in cerebellum of rat brain after intravenous administration in absence of blocker after 60 min; assay type: ADME, organism-based; settings: in vivo, 1 h
# Summary of the method: (§4)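 Male Sprague–Dawley rats (200–250 g), ketamine/xylazine anesthesia, tail-vein cannula. Blocker (4 mg/kg) or nothing given 15 min before iv [123I]ZIET in 10% ethanol/saline. Killed 60 min post-tracer.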
# Rattus norvegicus [17] = experiment: Distribution of the radio labelled compound in hypothalamus of rat brain after intravenous administration in presence of citalopram after 60 min; assay type: ADME, organism-based; settings: in vivo, 1 h; summary of the method: as §1
# Rattus norvegicus [18] = experiment: Distribution in hypothalamus of rat brain after intravenous administration by using [123I]ZIET after 5 min; assay type: ADME, organism-based; settings: in vivo; summary of the method: as §2
# Rattus norvegicus [19] = experiment: Distribution of the radio labelled compound in thyroid of rat brain after intravenous administration in presence of RTI-113 after 60 min; assay type: ADME, organism-based, Thyroid gland; settings: in vivo, 1 h; summary of the method: as §1
# [20] = Ratio of radioactivity in hippocampus of rat brain to that of rat cerebellum after intravenous administration after 5 min; assay type: functional; summary of the method: as §3
# [21] = Ratio of radioactivity in occipital cortex of rat brain to that of rat cerebellum after intravenous administration after 120 min; assay type: functional; summary of the method: as §3
# Rattus norvegicus [22] = experiment: Distribution in rest of rat brain after intravenous administration by using [123I]ZIET after 30 min; assay type: ADME, organism-based; settings: in vivo, 0.5 h; summary of the method: as §2
# [23] = Ratio of radioactivity in occipital cortex of rat brain to that of rat cerebellum after intravenous administration after 60 min; assay type: functional; summary of the method: as §3
# Rattus norvegicus [24] = experiment: Distribution of the radio labelled compound in frontal cortex of rat brain after intravenous administration in presence of citalopram after 60 min; assay type: ADME, organism-based; settings: in vivo, 1 h; summary of the method: as §1
# [25] = Ratio of radioactivity in rest of rat brain to that of rat cerebellum after intravenous administration after 5 min; assay type: functional; summary of the method: as §3
# Rattus norvegicus [26] = experiment: Distribution in frontal cortex of rat brain after intravenous administration by using [123I]ZIET after 5 min; assay type: ADME, organism-based; settings: in vivo; summary of the method: as §2
# Rattus norvegicus [27] = experiment: Distribution in cerebellum of rat brain after intravenous administration by using [123I]ZIET after 60 min; assay type: ADME, organism-based; settings: in vivo, 1 h; summary of the method: as §2
# Rattus norvegicus [28] = experiment: Distribution in striatum of rat brain after intravenous administration by using [123I]-ZIET after 30 min; assay type: ADME, organism-based; settings: in vivo, 0.5 h; summary of the method: as §2
# Rattus norvegicus [29] = experiment: Distribution of the radio labelled compound in occipital cortex of rat brain after intravenous administration in absence of blocker after 60 min; assay type: ADME, organism-based; settings: in vivo, 1 h; summary of the method: as §1
# [30] = Ratio of radioactivity in striatum of rat brain to that of rat cerebellum after intravenous administration after 30 min; assay type: functional; summary of the method: as §3
# [31] = Ratio of radioactivity in hypothalamus of rat brain to that of rat cerebellum after intravenous administration after 120 min; assay type: functional; summary of the method: as §3
# [32] = Ratio of radioactivity in rest of rat brain to that of rat cerebellum after intravenous administration after 30 min; assay type: functional; summary of the method: as §3
# [33] = Ratio of radioactivity in hippocampus of rat brain to that of rat cerebellum after intravenous administration after 60 min; assay type: functional; summary of the method: as §3
# [34] = Ratio of radioactivity in hypothalamus of rat brain to that of rat cerebellum after intravenous administration after 60 min; assay type: functional; summary of the method: as §3
# Rattus norvegicus [35] = experiment: Distribution of the radio labelled compound in hypothalamus of rat brain after intravenous administration in presence of RTI-113 after 60 min; assay type: ADME, organism-based; settings: in vivo, 1 h; summary of the method: as §1
# Rattus norvegicus [36] = experiment: Distribution in occipital cortex of rat brain after intravenous administration by using [123I]ZIET after 30 min; assay type: ADME, organism-based; settings: in vivo, 0.5 h; summary of the method: as §2
# Rattus norvegicus [37] = experiment: Distribution in frontal cortex of rat brain after intravenous administration by using [123I]ZIET after 60 min; assay type: ADME, organism-based; settings: in vivo, 1 h; summary of the method: as §2
# Rattus norvegicus [38] = experiment: Distribution in striatum of rat brain after intravenous administration by using [123I]ZIET after 60 min; assay type: ADME, organism-based; settings: in vivo, 1 h; summary of the method: as §2
# Rattus norvegicus [39] = experiment: Distribution of the radio labelled compound in cerebellum of rat brain after intravenous administration in presence of RTI-113 after 60 min; assay type: ADME, organism-based; settings: in vivo, 1 h; summary of the method: as §4
# Rattus norvegicus [40] = experiment: Distribution of the radio labelled compound in cerebellum of rat brain after intravenous administration in presence of reboxetine after 60 min; assay type: ADME, organism-based; settings: in vivo, 1 h; summary of the method: as §1
# Rattus norvegicus [41] = experiment: Distribution of the radio labelled compound in hippocampus of rat brain after intravenous administration in presence of citalopram after 60 min; assay type: ADME, organism-based; settings: in vivo, 1 h; summary of the method: as §1
# [42] = Ratio of radioactivity in striatum of rat brain to that of rat cerebellum after intravenous administration after 60 min; assay type: functional; summary of the method: as §3
# Rattus norvegicus [43] = experiment: Distribution in hypothalamus of rat brain after intravenous administration by using [123I]ZIET after 30 min; assay type: ADME, organism-based; settings: in vivo, 0.5 h; summary of the method: as §2
# Rattus norvegicus [44] = experiment: Distribution in occipital cortex of rat brain after intravenous administration by using [123I]ZIET after 5 min; assay type: ADME, organism-based; settings: in vivo; summary of the method: as §2
structure (smiles),measurement,setting,value
COC(=O)C1C(c2ccc(/C=C\[123I])cc2)CC2CCC1N2C (centres undefined),Activity,Rattus norvegicus [1],0.42
same,Activity,Rattus norvegicus [2],0.53
same,Activity,Rattus norvegicus [3],2.12
same,Activity,Rattus norvegicus [4],0.69
same,Activity,Rattus norvegicus [5],0.48
same,Ratio,[6],1.8
same,Activity,Rattus norvegicus [7],0.08
same,Activity,Rattus norvegicus [8],0.82
same,Activity,Rattus norvegicus [9],0.53
same,Activity,Rattus norvegicus [10],0.36
same,Activity,Rattus norvegicus [11],0.4
same,Activity,Rattus norvegicus [12],0.47
same,Ratio,[13],1.1
same,Activity,Rattus norvegicus [14],0.37
same,Activity,Rattus norvegicus [15],0.41
same,Activity,Rattus norvegicus [16],0.15
same,Activity,Rattus norvegicus [17],0.2
same,Activity,Rattus norvegicus [18],0.36
same,Activity,Rattus norvegicus [19],1.01
same,Ratio,[20],1.1
same,Ratio,[21],3
same,Activity,Rattus norvegicus [22],0.66
same,Ratio,[23],2.3
same,Activity,Rattus norvegicus [24],0.21
same,Ratio,[25],1.1
same,Activity,Rattus norvegicus [26],0.45
same,Activity,Rattus norvegicus [27],0.27
same,Activity,Rattus norvegicus [28],0.76
same,Activity,Rattus norvegicus [29],0.46
same,Ratio,[30],1.8
same,Ratio,[31],4.3
same,Ratio,[32],1.6
same,Ratio,[33],2.3
same,Ratio,[34],2.6
same,Activity,Rattus norvegicus [35],0.55
same,Activity,Rattus norvegicus [36],0.76
same,Activity,Rattus norvegicus [37],0.71
same,Activity,Rattus norvegicus [38],0.71
same,Activity,Rattus norvegicus [39],0.13
same,Activity,Rattus norvegicus [40],0.15
same,Activity,Rattus norvegicus [41],0.17
same,Ratio,[42],2.6
same,Activity,Rattus norvegicus [43],0.68
same,Activity,Rattus norvegicus [44],0.45

# Reference: ChEMBL document CHEMBL1149321, “Synthesis, radiosynthesis, and biological evaluation of carbon-11 and iodine-123 labeled 2beta-carbomethoxy-3beta-[4'-((Z)-2-haloethenyl)phenyl]tropanes: candidate radioligands for in vivo imaging of the serotonin transporter” (J Med Chem, 2004)
